Test results as given in PubChem BioAssay AID2805 (Sanford-Burnham Center for Chemical Genomics, 2010).
The whole screen tested about 330,000 compounds, of which about 780 (0.24%) were called active. What follows is part of a selection rich in actives, with near analogues and random picks from the rest. Values without a mark were called inactive.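 Rule for the calls: active = activation factor of at least 2 at 20 µM; inactive = the rest.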

These molecules were tested on intestinal alkaline phosphatase [Mus musculus] (assay: activators of mouse IAP, primary screen, biochemical, luminescence, uHTS (AID 2805)). Conditions: muIAP, CDP-Star luminescence, 30 min; at 10 µM; active compounds read high; 1 = vehicle-only enzyme signal, 0 = enzyme-free wells.
In short: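 System: Mouse IAP enzyme | Also added: CDP-Star substrate | Dosing: Compounds dispensed in DMSO | Schedule: 30 min enzyme-substrate-compound incubation at room temperature | Technique: Chemiluminescence readout | Control set: DMSO-only wells and no-enzyme negative control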

Compared with COc1ccc(CCNC(=O)C2CCCN(Cc3nc(-c4cccc(Cl)c4)oc3C)C2)cc1OC (centres undefined), COc1cc(CN2CCC(n3nccc3NC(=O)CCCc3ccccc3)CC2)ccc1O is higher in activation factor: 0.883 for the first, 1.47 for the second.

Going from CN(C)C(=O)N1CCNCC1 to Cc1cc(C(F)(F)F)nn1CC(=O)N1CCCC1, the activation factor rises from 0.933 to 1.12.

Compared with c1ccc(CCN2CN=C(Nc3nc4ccccc4o3)NC2)cc1, Cc1ccc(CN2CCC(n3nccc3NC(=O)CCCc3ccccc3)CC2)o1 is higher in activation factor: 0.958 for the first, 1.09 for the second.

Going from CC[C@]12c3[nH]c4ccc(Cl)cc4c3CCN1C(=O)[C@@H](CC(=O)NCCCOC)C[C@@H]2C(=O)N1CCN(C(=O)C2CC2)CC1 to COc1ccc(-n2nc(C(=O)NCC(=O)N3CCN(c4ccccc4OC)CC3)c3ccccc3c2=O)c(OC)c1, the activation factor rises from 0.995 to 1.03.

First: C[C@@H](O)c1nc2ccccc2n1N
Second: COC(=O)c1ccc(NC(=O)C(C)N2C(=O)c3ccccc3C2=O)cc1 (centres undefined)
The activation factor of the first is lower: 0.944 for the first, 0.997 for the second.

Compared with COCCNC(=O)CCCN1C(=O)c2ccccc2Sc2ncccc21, CCn1cc(CN2CCC(n3nccc3NC(=O)CCCc3ccccc3)CC2)c(C)n1 is higher in activation factor: 1.03 for the first, 1.22 for the second.

First: Cc1cc(Cl)nc(NC(=O)Nc2cccc(Cl)c2)n1
Second: COc1cc(NC(=O)Nc2ccc(C)cc2)cc([N+](=O)[O-])c1
The activation factor of the first is lower: 0.931 for the first, 0.983 for the second.

First: CN(c1cccc(NC(=O)c2ccc(CN3CCc4ccccc4C3)cc2)c1)S(C)(=O)=O
Second: CN(CCc1ccccn1)C(=O)c1ccc(OC2CCN(CCc3ccccc3)CC2)cc1
The activation factor of the first is lower: 1.06 for the first, 1.07 for the second.

First: CC(C)c1nc(SCC(=O)NC(=O)NC(C)(C)C)n[nH]1
Second: CCOC(=O)c1sc(NC(=O)CSc2nc(O)c(Cc3ccccc3)c(=O)[nH]2)nc1C
The activation factor of the first is higher: 1 for the first, 0.914 for the second.

Going from Cc1noc(C)c1CSc1nc2cc(S(=O)(=O)N3CCOCC3)ccc2o1 to CC1(C)Cc2cccc(OCC(=O)N3CCN(c4ccc([N+](=O)[O-])cc4)CC3)c2O1, the activation factor falls from 0.946 to 0.924.

First: CN(Cc1ccc(F)cc1)C(=O)COc1ccc2ccccc2c1
Second: COc1cccc(C(=O)NCCSc2ccc(Br)cc2)c1
The activation factor of the first is lower: 1 for the first, 1.14 for the second.

Going from COc1cc(NC(=S)NCc2ccc(S(N)(=O)=O)cc2)cc(OC)c1 to FC(F)(F)Oc1ccc(NC(=S)NCc2ccccc2)cc1, the activation factor rises from 1.06 to 1.66.

Going from S=c1nccc(-c2cc(Cl)sc2Cl)[nH]1 to Cc1c(C(C)(C)O)[nH]c2ccc(C#N)cc12, the activation factor rises from 1.08 to 1.11.

Compared with CC(CNC(=O)c1ccc(N)cc1)NC(=O)c1ccc(N)cc1 (centres undefined), CC(C)c1cc(C(N)=O)c(NC(=O)c2cccc(COc3ccc(Br)cc3)c2)s1 is lower in activation factor: 1.09 for the first, 0.925 for the second.

Compared with O=C(NC1CCCC1)C1CCN(C(=O)Nc2cccc(Cl)c2)CC1, COc1cccc(-c2cccc(NC(=O)C3CCN(C4CCC4)CC3)c2)c1 is lower in activation factor: 1.03 for the first, 1.01 for the second.

First: O=C(Nc1cnn(Cc2ccc(Cl)cc2)c1)C1CCCC1
Second: O=C(Nc1cccc(-c2cscn2)c1)C1CCN(Cc2ccsc2)CC1
The activation factor of the first is lower: 0.956 for the first, 1.47 for the second.

Compared with CC(=O)c1cc(CN2CCC(C(=O)Nc3cccc(-c4cscn4)c3)CC2)cs1, O=C1CCC(C(=O)N2CCC(O)(c3ccccc3)CC2)CN1CCc1ccccc1 (centres undefined) is lower in activation factor: 1.08 for the first, 0.942 for the second.

First: N#Cc1c(C(F)(F)F)cc(-c2cccs2)nc1N1CCCCC1
Second: CN1CCN(C(CNS(=O)(=O)c2cccs2)c2cccnc2)CC1 (centres undefined)
The activation factor of the first is higher: 1.01 for the first, 0.991 for the second.

Going from CCC(=O)c1ccc(OCC(O)Cn2nc(C)c(C(C)=O)c2C)cc1 (centres undefined) to Cc1ccc(C(=O)c2coc3ccc(O)c(CN(C)C)c23)cc1, the activation factor rises from 0.903 to 1.09.

First: CCc1ccc(-n2c(SCc3cc(=O)n4cc(Br)ccc4n3)nc3[nH]ncc3c2=O)cc1
Second: S=C(NCc1cccs1)Nc1ccc(Cl)cc1
The activation factor of the first is lower: 0.976 for the first, 1.5 for the second.

Work on CC1(C)CC(=O)c2sc(N)nc2C1 yielded an activation factor of 0.979.

CN(c1cccc(NC(=O)Nc2ccc(Cl)cc2)c1)S(C)(=O)=O was tested, and the activation factor was 2.3 (active).
For COc1cc(NC(=S)NCCSc2ccc(C)cc2)cc(OC)c1, the activation factor was 2.86 (active).
For CCn1cc(CN2CCC(C(=O)Nc3cccc(-c4cccc(Cl)c4)c3)CC2)c(C)n1, the activation factor was 3.39 (active).
In the case of CCn1cc(CN2CCC(C(=O)Nc3cccc(-c4cccc(Cl)c4)c3)CC2)cn1, the activation factor is reported as 5.15 (active).
For O=C(Nc1cccc(-c2cccc(Cl)c2)c1)C1CCN(C2CCC2)CC1, the activation factor was 6.17 (active).
With COc1ccc(CN2CCC(n3nccc3NC(=O)CCCc3ccccc3)CC2)cc1C the activation factor was 2.47 (active).
COC(=O)c1ccc(NC(=O)Nc2ccc(C)cc2)cc1 was tested, and the activation factor was 2.13 (active).
In the case of Fc1ccccc1CNC(=S)Nc1ccc(Cl)cc1, the activation factor is reported as 2.42 (active).
